Assay results pooled from the literature.
Protocols differ between the studies behind these lines.
Target: Ribosomal protein S6 kinase beta-1 (RPS6KB1, Homo sapiens, UniProt P23443)

Compound | effect on | technique | concentration | remaining binding
O=C(c1ccc(Nc2ncc(Cl)c(-c3cc4ccccc4s3)n2)cc1)N1CCC(N2CCCC2)CC1 | binding | competition with immobilised ligand | 1 µM | 37%
N#CC1(c2ccccn2)CCN(Cc2cc(C(=O)N3CCCC3)c(=O)n3ccccc23)CC1 | binding | competition with immobilised ligand | 1 µM | 34%
COc1cnc(Nc2cccc(S(N)(=O)=O)c2)nc1N1CCN(c2ccccc2)C(=O)C1 | binding | competition with immobilised ligand | 1 µM | 71%
c1cnn2ncc(-c3ccnc(N4CCC45COC5)n3)c2c1 | binding |  | 1 µM | 66%
O=C(c1ccc(Nc2ncc(Cl)c(-c3ccc(Cl)s3)n2)cc1)N1CCC(N2CCCC2)CC1 | binding | competition with immobilised ligand | 1 µM | 21%
COc1cnc(Nc2cccc(S(N)(=O)=O)c2)nc1N1CCN(c2ccccc2)CC1 | binding | competition with immobilised ligand | 1 µM | 94%
c1cncc(-c2cccc(Nc3nccc(NC4CCCCC4)n3)c2)c1 | binding | competition with immobilised ligand | 10 µM | 64%
CN(C)c1ncc(F)c(-c2cnn3ncccc23)n1 | binding |  | 1 µM | 78%
C[C@@H](c1cccc(C#N)c1)n1cc(Cl)cc(C(N)=O)c1=N | cell-free assay | competition with immobilised ligand | 1 µM | 100%
O=C(NCC1CCOCC1)c1n[nH]cc1NC(=O)c1c(F)cccc1F | binding | competition with immobilised ligand | 1 µM | 87%
O=C(c1ccc(Nc2nccc(-c3cc4ccccc4s3)n2)cc1)N1CCC(N2CCCC2)CC1 | binding | competition with immobilised ligand | 1 µM | 79%
CCN1CCN(Cc2ccc(C(=O)Nc3ccc(C)c(Oc4ccc5c(c4)CC(=O)N5)c3)cc2C(F)(F)F)CC1 | binding | competition with immobilised ligand | 1 µM | 100%
F[C@@H]1CCN(c2nccc(-c3cnn4ncccc34)n2)C1 | binding |  | 1 µM | 100%
O=C(NC[C@@H]1[C@H]2CN(C(=O)OCc3cc(C(F)(F)F)cc(C(F)(F)F)c3)C[C@@H]12)c1ccc2[nH]nnc2c1 | cell-free assay | competition with immobilised ligand | 1 µM | 86%
CN(CCCC(F)(F)F)c1nccc(-c2cnn3ncccc23)n1 | binding |  | 1 µM | 100%
CCC(=N\O)/C(C)=C/c1ccc(F)cc1 | cell-free assay | competition with immobilised ligand | 1 µM | 66%
N[C@@H]1CCN(c2nccc(-c3cnn4ncccc34)n2)C1 | binding |  | 1 µM | 100%
CN(C)C(=O)Cn1cc(-c2nc([C@@](C)(c3ccc(-c4cnc(N)nc4)cc3)C3CC3)no2)cn1 | cell-free assay | competition with immobilised ligand | 1 µM | 83%
C[C@H]1CCN(c2nccc(-c3cnn4ncccc34)n2)C1 | binding |  | 1 µM | 81%
Cc1c(C(=O)O)cc(-c2ccc(C3CCNCC3)cc2)c2ccc(-c3ccc(C(F)(F)F)cc3)cc12 | binding | competition with immobilised ligand | 1 µM | 100%
